# From PubChem
# Shown are actives, neighbours in structure and some others; about 1.8% of the full set was active somewhere.
# MLLE-PAM2 inh: blocks PAM2 peptide binding to the PABP1 MLLE domain; inhibition, % at 20 µM; actives 0.36% (n = 360,000); GST-MLLE / FITC-PAM2 fluorescence polarization; AID 588489; P11940; in the data active = inhibition above about 35%, passing the limit was not always enough;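 note: plate controls were DMSO wells with GST-MLLE for no effect and wells lacking GST-MLLE protein for full effect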
# Target sequence (P11940 whole entry, looked up, the tested form may be a part): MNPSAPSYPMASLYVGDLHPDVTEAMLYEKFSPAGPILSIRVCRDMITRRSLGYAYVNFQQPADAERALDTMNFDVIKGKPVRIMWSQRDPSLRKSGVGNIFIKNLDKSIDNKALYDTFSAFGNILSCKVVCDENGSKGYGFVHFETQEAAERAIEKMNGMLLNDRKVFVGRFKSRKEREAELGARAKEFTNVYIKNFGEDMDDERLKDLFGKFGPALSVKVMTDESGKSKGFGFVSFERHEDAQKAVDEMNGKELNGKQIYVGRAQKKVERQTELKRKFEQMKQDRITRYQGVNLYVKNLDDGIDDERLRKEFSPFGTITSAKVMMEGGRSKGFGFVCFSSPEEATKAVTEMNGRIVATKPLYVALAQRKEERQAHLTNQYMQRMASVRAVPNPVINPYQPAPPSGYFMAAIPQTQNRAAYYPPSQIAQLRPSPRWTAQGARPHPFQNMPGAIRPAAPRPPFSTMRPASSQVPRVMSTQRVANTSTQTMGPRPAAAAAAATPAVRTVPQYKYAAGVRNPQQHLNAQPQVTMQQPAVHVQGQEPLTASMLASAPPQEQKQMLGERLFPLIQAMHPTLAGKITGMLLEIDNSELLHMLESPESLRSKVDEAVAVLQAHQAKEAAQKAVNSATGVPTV
# MT1-MMP act inh: MT1-MMP (human) activation inhibition | P50281 | HT1080 RFP-PRO-GFP cells, GFP/RFP ratio fluorescence, overnight; percent of plate control window, DMSO zero | GFP/RFP ratio change, % at 20 µM | actives 0.061% (n = 360,000);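 active = GFP/RFP ratio change of at least 30% with cell ATP level not reduced by more than half and red fluorescence within 50% of control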
#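 Compound: 20 µM single dose, 1% DMSO / System: HT1080 RFP-PRO-GFP cells / Controls: DMSO and RFP-L50D-GFP cell wells / Read-out basis: GFP/RFP fluorescence ratio / Schedule: overnight compound exposure at 37 °C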
# eIF4H FP inh: inhibitors of RNA binding by human eIF4H | Q15056 | eIF4H fluorescence polarization binding assay | inhibition, % at 35 µM | actives 0.94% (n = 290,000) | AID 2012;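 note: calls also rest on retests at 20 µM and on dose response follow-up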
# PABP FP inh: blocks human PABP binding to poly(A) RNA; actives 1% (n = 290,000); P11940; calls only at 35 µM; fluorescence polarization;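 note: calls also rest on retests at 20 µM and on dose response follow-up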
# SKN-1 inh: blocks SKN-1 activity in C. elegans; C. elegans VP596 Pgst-4::GFP/RFP ratio, acrylamide-induced, 24 h; inhibition, % at 21.8 µM; AID 624304; actives 0.49% (n = 360,000);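 active = interference check ratio from 0.5 to 1.5 plus GFP to RFP signal ratio inhibition reaching or exceeding a fixed threshold, cut at about 30% in these data, passing the limit was not always enough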
# Numbers without * were called inactive; i = inactive; ? = inconclusive; . = no result shown; + = active, no number. Unless noted, the rule behind the calls is not given here.
SMILES,MLLE-PAM2 inh,MT1-MMP act inh,eIF4H FP inh,PABP FP inh,SKN-1 inh
c1ccc(CNc2c(C3CCNCC3)nc3scc(-c4ccccc4)n23)cc1,6,4,.,.,14
COc1ccc(C(=O)CSc2nnc(-c3ccco3)c(-c3ccco3)n2)cc1,35,3,85,+,4
COCCN=c1scc(-c2ccc3c(c2)NC(=O)CO3)n1/N=C(\C)c1ccc(O)cc1,-14,-33,87,+,9
CC1(C)Nc2cccc3cccc(c23)N1,19,4,.,.,-9
Cc1cc(C)c2nc(-c3ccccn3)cc(C(=O)n3cccn3)c2c1,-4,2,25,+,13
CCOC(=O)C1CCN(C(=S)Nc2ccc(C)cc2)CC1,-74,3,-3,i,7
COc1ccc(C2=CC3=C(Br)C(=O)C(C)(OC(=O)C4CCCC4)C(=O)C3=CO2)cc1 (stereo unspecified),-24,-1,?,?,11
CCN(CC(=O)NCc1ccc(Cl)cc1)C(=O)NCc1ccc(Cl)cc1,-2,2,-14,i,3
O=C(O)/C=C/c1cccnc1,14,0,4,i,0
COc1ccc(CN(CCN(C)C)c2ccccn2)cc1,-3,2,5,i,-5
CC(=O)Nc1cccc(NC(=O)CSc2ncc(C(=O)Nc3ccccc3)c(=O)n2C)c1,42*,0,.,.,27
COc1ccc(NC(=O)c2cc(C)nn2-c2ccccc2)cc1,-10,-7,-6,i,-20
COC(=O)[C@]12CCCCC=C1N(Cc1ccc3c(c1)OCO3)C(=O)[C@H](CC(=O)NCCCCc1ccccc1)C2,.,-6,.,.,-9
S=C(Nc1ccc2nc(-c3ccccn3)c(-c3ccccn3)nc2c1)N1CCOCC1,46*,-18,34,i,4
Cc1cccc2sc(NC(=O)C3CCCO3)nc12 (stereo unspecified),11,-1,-1,i,7
O=c1c2cc(F)ccc2sn1-c1ccc(F)cc1,43*,0,.,.,23
Cc1cc(C(=O)CSc2ncccn2)c(C)n1-c1cccc(F)c1,-22,-3,11,i,14
CCCOc1ccc(/C(O)=C2/C(=O)C(=O)N(c3cc(C)on3)C2c2ccc(C(=O)OC)cc2)cc1 (stereo unspecified),0,0,0,i,40*
COc1ccc(/C(N)=N/OC(=O)c2ccc(Br)o2)cc1,3,-1,-13,i,8
COc1ccc(NC(=S)NCc2ccc3c(c2)cc(C)n3C)cc1,-29,13,49,i,21
N#CCCN(Cc1cccnc1)C(=S)NC(=O)c1ccco1,14,-1,7,+,6
O=C1CC(c2cc(-c3ccccc3)no2)C1,2,1,8,i,1
CCC(=O)NC(=S)Nc1c(C)cc(Br)cc1C,44*,1,-6,i,2
O=C1c2ccccc2OC2(C=Cc3ccccc3O2)N1Cc1ccccc1 (stereo unspecified),-2,-6,-6,i,40*
c1cncc(C2Nc3ccccc3-c3nc4ccccc4n32)c1 (stereo unspecified),0,-23,-8,i,19
SMILES,MLLE-PAM2 inh,MT1-MMP act inh,eIF4H FP inh,PABP FP inh,SKN-1 inh
CN1CCN(NC(=S)NC2CCCCC2)CC1,-12,-2,87*,+,-13
C[C@H]1CN([C@@H](C)CO)C(=O)c2cc(NC(=O)NC3CCCCC3)ccc2O[C@H]1CN(C)C(=O)Nc1ccc(C(F)(F)F)cc1,-11,-3,.,.,10
Cc1ccccc1N=Nc1ccc(O)c2ncccc12,-3,0,26,i,3
CCOC(=O)C1=C(O)/C(=C/c2ccc(OCC(=O)O)c(OCC)c2)SC1=Nc1ccccc1,15,1,8,i,4
CCCn1c(N)c(C(c2ccc(OC)cc2)N2CCN(c3ccccc3)CC2)c(=O)[nH]c1=O (stereo unspecified),19,-1,0,i,38*
O=C1NN(c2ccc(F)cc2)C(=O)/C1=C\c1cnn(-c2ccccc2)c1,.,.,5,i,.
COc1ccc(CCNC(=O)c2cc3c(=O)n4cccc(C)c4nc3n(Cc3ccco3)c2=N)cc1OC,1,-11,63*,i,11
O=C(Nc1ccc2ncccc2c1)c1ccccc1,-110,-1,.,.,8
Cc1oc(-c2ccc(F)cc2)cc1-c1nn2c(-c3ccoc3C)nnc2s1,-17,-7,80*,+,3
Fc1cccc(CSc2ccc(-c3ccco3)nn2)c1,11,0,36,i,49*
CCOC(=O)c1c(N)sc2c1CCSC2,-15,-13,111*,+,37*
CCOC(=O)COn1c(-c2cccc(Cl)c2)nc2ccc([N+](=O)[O-])cc21,26,-1,2,i,38*
O=C(NCc1ccc(F)cc1)c1cc(C2CCCCN2S(=O)(=O)c2cccs2)on1 (stereo unspecified),-8,-3,.,.,18
CCCn1nc2cc(C(=O)NCc3ccc(OC(F)(F)F)cc3)ccc2c1OCC,7,7,8,i,62*
C=CCNc1nc(-c2ccc(Cl)cc2)cs1,12,3,2,i,43*
CCN(CC)c1ccc(C=N/C(C#N)=C(\N)C#N)cc1,-91,17,?,+,28
O=C(/C=C/c1ccc([N+](=O)[O-])cc1)c1ccco1,-2,2,-4,i,3
Cc1cc(C)c(OCCCNC2CCCC2)c(Br)c1,0,-3,46,i,-18
COc1ccc(-c2cc(C(=O)N3CCCCCC3)c3ccccc3n2)c(OC)c1,19,-7,84*,+,1
CCN(CC1CCCO1)C(=O)c1cc(COc2cc(C)c(Cl)c(C)c2)on1 (stereo unspecified),-5,-3,6,i,14
Nc1ccc2c(c1Cl)C(=O)c1ccc(N)c(Cl)c1C2=O,28,5,109*,+,22
CCOC(=O)C1=C(CSc2nc(-c3ccccc3)ccc2C#N)OC(N)=C(C#N)C1c1ccccc1 (stereo unspecified),-31,-68,?,?,37*
CSc1nc(N2CCN(CCO)CC2)c2sc3nc(-c4ccco4)c4c(c3c2n1)CCC4,.,.,98*,+,.
O=S(=O)(CC(O)COc1ccccc1Cl)c1ccccc1 (stereo unspecified),1,0,1,i,3
COc1cccc(NC(=O)CSc2nnc(-c3ccco3)c(-c3ccco3)n2)c1,26,-8,83*,+,9
SMILES,MLLE-PAM2 inh,MT1-MMP act inh,eIF4H FP inh,PABP FP inh,SKN-1 inh
C=CCOC(=O)C(C#N)c1nc2ccccc2nc1N1CCN(Cc2ccc3c(c2)OCO3)CC1 (stereo unspecified),-10,-9,69*,+,2
CCc1ccc(N=C2NC(=O)/C(=C/c3cc(Br)c(OCC(=O)O)c(OC)c3)S2)cc1,-16,0,81*,i,-3
CC(C)N(Cc1ccccc1)C(=O)COC(=O)c1ccc(O)cc1,5,-5,.,.,22
COc1ccc(NC(=O)CN(C)C(=O)CNC(=O)c2cccs2)cc1,-4,0,1,i,-2
O=S1(=O)CC(N2CCSCC2)CN1Cc1cn(Cc2ccc(Cl)cc2)nn1 (stereo unspecified),.,2,.,.,9
COc1cccc(CNC(=O)CCC2CCCN(C(=O)c3cccc4c(C)c(C)[nH]c34)C2)c1 (stereo unspecified),8,-5,66*,+,10
